In ChEMBL document CHEMBL1140298, “Identification of borinic esters as inhibitors of bacterial cell growth and bacterial methyltransferases, CcrM and MenH” (2005):
In brackets after ≈: the same amount, converted by molar mass. Activity calls are given as the source filed them. The calls are words filed in the database; no cut-off is given here.

Key:
[1] = system: Staphylococcus aureus; assay: Antibacterial activity against Staphylococcus aureus ATCC 29213; type: functional
How it was run: (§1)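 MIC determined following NCCLS guidelines.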

[2] = system: Moraxella catarrhalis; assay: Antibacterial activity against Moraxella catarrhalis; type: functional; how it was run: as §1
[3] = system: Haemophilus influenzae; assay: Antibacterial activity against Haemophilus influenzae ATCC 4976; type: functional; how it was run: as §1
[4] = system: Staphylococcus epidermidis; assay: Antibacterial activity against Staphylococcus epidermidis ATCC 12228; type: functional; how it was run: as §1
[5] = system: Enterococcus faecium; assay: Antibacterial activity against Enterococcus faecium CT26; type: functional; how it was run: as §1
[6] = system: Yersinia pseudotuberculosis; assay: Antibacterial activity against Yersinia pseudotuberculosis ATCC 29833; type: functional
How it was run: (§2)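 MIC read-out, determined according to NCCLS guidelines.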

[7] = system: Enterococcus faecalis; assay: Antibacterial activity against Enterococcus faecalis ATCC 29212; type: functional; how it was run: as §1
[8] = system: Caulobacter vibrioides; assay: Inhibition of Caulobacter crescentus DNA methyltransferase CcrM assessed as transfer of [3H-Me] to DNA at 100 uM relative to control
How it was run: (§3)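 Inhibitor at 100 uM; methyl transfer from [3H-Me]-AdoMet to DNA substrate measured, expressed as percent of activity without inhibitor.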

[9] = system: Caulobacter vibrioides; assay: Antibacterial activity against Caulobacter crescentus after 18 hrs; type: functional
[10] = system: Francisella tularensis; assay: Antibacterial activity against Francisella tularensis; type: functional; how it was run: as §2
[11] = system: Bacillus subtilis; assay: Antibacterial activity against Bacillus subtilis ATCC 23857; type: functional; how it was run: as §1
[12] = system: Mycobacterium tuberculosis; assay: Antibacterial activity against Mycobacterium tuberculosis H37Rv; type: functional; how it was run: as §2
[13] = system: Bacillus anthracis; assay: Antibacterial activity against Bacillus anthracis; type: functional; how it was run: as §2
[14] = system: Escherichia coli; assay: Inhibition of Escherichia coli DNA methyltransferase Dam assessed as transfer of [3H-Me] to DNA at 100 uM relative to control; how it was run: as §3
[15] = target: T1, Demethylmenaquinone methyltransferase (Bacillus subtilis (strain 168)) (UniProt P31113); assay: Inhibition of Bacillus subtilis MenH methyltransferase assessed as {3H-Me] to DNA at 100 uM relative control
T1 sequence (whole entry): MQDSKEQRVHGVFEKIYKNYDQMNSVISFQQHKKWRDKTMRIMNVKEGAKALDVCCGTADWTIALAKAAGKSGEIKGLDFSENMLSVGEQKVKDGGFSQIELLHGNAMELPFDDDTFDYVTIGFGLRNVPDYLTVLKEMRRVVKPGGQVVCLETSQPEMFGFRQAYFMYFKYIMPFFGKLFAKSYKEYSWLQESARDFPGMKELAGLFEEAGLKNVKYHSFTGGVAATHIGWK
How it was run: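 Lysate of E. coli JM109 overexpressing B. subtilis MenH (IPTG 1 mM induction, sonicated) in 0.1 M Tris-HCl pH 8.0, 10 mM MgCl2, 10 mM DTT, 1 uM FPP, 1 uM 1,4-dihydroxy-2-naphthoic acid, 1 uM IPP, 20 uM AdoMet plus [3H]-AdoMet; inhibitor 100 uM final; 37 °C 1 h; acid-methanol quench, hexane/2-propanol extraction, scintillation counting; triplicate; % of no-inhibitor activity.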

| Compound | MIC [1] | MIC [2] | MIC [3] | MIC [4] | MIC [5] | MIC [6] | MIC [7] | Activity [8] | MIC [9] | MIC [10] | MIC [11] | MIC [12] | MIC [13] | Activity [14] | inhibition [15] |
| --- | --- | --- | --- | --- | --- | --- | --- | --- | --- | --- | --- | --- | --- | --- | --- |
| C=CB(Oc1cccc2cccnc12)c1ccccc1 | 2 µg/mL (≈ 7.72 µM) | 2 µg/mL (≈ 7.72 µM) | 16 µg/mL (≈ 61.7 µM) | 1 µg/mL (≈ 3.86 µM) | 4 µg/mL (≈ 15.4 µM) | 32 µg/mL (≈ 123 µM) | > 64 µg/mL | – | – | – | – | – | – | – | – |
| Cc1ccc2cccc(OB(c3ccc(Cl)cc3)c3ccc(Cl)cc3)c2n1 | 16 µg/mL (≈ 40.8 µM) | – | – | 8 µg/mL (≈ 20.4 µM) | 16 µg/mL (≈ 40.8 µM) | – | 32 µg/mL (≈ 81.6 µM) | Active | 2 µg/mL (≈ 5.1 µM) | 6 µg/mL (≈ 15.3 µM) | – | – | – | – | – |
| C=CB(Oc1cccc2cccnc12)c1ccc(Cl)cc1 | 2 µg/mL (≈ 6.81 µM) | 1 µg/mL (≈ 3.41 µM) | 2 µg/mL (≈ 6.81 µM) | 1 µg/mL (≈ 3.41 µM) | 4 µg/mL (≈ 13.6 µM) | 32 µg/mL (≈ 109 µM) | > 64 µg/mL | – | – | – | 4 µg/mL (≈ 13.6 µM) | 0.62 µg/mL (≈ 2.11 µM) | – | – | – |
| Clc1ccc(B(Oc2cccc3cccnc23)c2ccc(Cl)cc2)cc1 | 2 µg/mL (≈ 5.29 µM) | 2 µg/mL (≈ 5.29 µM) | 8 µg/mL (≈ 21.2 µM) | 2 µg/mL (≈ 5.29 µM) | 4 µg/mL (≈ 10.6 µM) | 64 µg/mL (≈ 169 µM) | 4 µg/mL (≈ 10.6 µM) | Active | 4 µg/mL (≈ 10.6 µM) | 0.03 µg/mL (≈ 0.0794 µM) | 2 µg/mL (≈ 5.29 µM) | 0.31 µg/mL (≈ 0.82 µM) | 6.25 µg/mL (≈ 16.5 µM) | – | – |
| C=CB(Oc1cccc2cccnc12)c1cccc(F)c1 | 2 µg/mL (≈ 7.22 µM) | 1 µg/mL (≈ 3.61 µM) | 2 µg/mL (≈ 7.22 µM) | 1 µg/mL (≈ 3.61 µM) | 2 µg/mL (≈ 7.22 µM) | 32 µg/mL (≈ 115 µM) | > 64 µg/mL | – | – | 16 µg/mL (≈ 57.7 µM) | 2 µg/mL (≈ 7.22 µM) | 0.31 µg/mL (≈ 1.12 µM) | 8 µg/mL (≈ 28.9 µM) | – | – |
| Clc1ccc(B(Oc2ccc(Cl)c3cccnc23)c2ccc(Cl)cc2)cc1 | 0.5 µg/mL (≈ 1.21 µM) | ≤ 0.125 µg/mL | 0.25 µg/mL (≈ 0.606 µM) | 0.25 µg/mL (≈ 0.606 µM) | 2 µg/mL (≈ 4.85 µM) | 8 µg/mL (≈ 19.4 µM) | 32 µg/mL (≈ 77.6 µM) | Active | 2.6 µg/mL (≈ 6.3 µM) | 0.01 µg/mL (≈ 0.0242 µM) | 32 µg/mL (≈ 77.6 µM) | 0.62 µg/mL (≈ 1.5 µM) | 5.3 µg/mL (≈ 12.8 µM) | – | – |
| C=CB(Oc1cccc2cccnc12)c1ccccc1Cl | 2 µg/mL (≈ 6.81 µM) | 1 µg/mL (≈ 3.41 µM) | 2 µg/mL (≈ 6.81 µM) | 1 µg/mL (≈ 3.41 µM) | 2 µg/mL (≈ 6.81 µM) | 32 µg/mL (≈ 109 µM) | 64 µg/mL (≈ 218 µM) | – | – | 16 µg/mL (≈ 54.5 µM) | 4 µg/mL (≈ 13.6 µM) | 0.31 µg/mL (≈ 1.06 µM) | – | – | – |
| Fc1ccc(B(Oc2cccc3cccnc23)c2ccc(F)cc2)cc1 | 4 µg/mL (≈ 11.6 µM) | 2 µg/mL (≈ 5.79 µM) | 4 µg/mL (≈ 11.6 µM) | 2 µg/mL (≈ 5.79 µM) | 32 µg/mL (≈ 92.7 µM) | – | 32 µg/mL (≈ 92.7 µM) | – | 12.5 µg/mL (≈ 36.2 µM) | – | – | 0.62 µg/mL (≈ 1.8 µM) | – | – | – |
| C=CB(Oc1cccc2cccnc12)c1cccc(C#N)c1 | 1 µg/mL (≈ 3.52 µM) | 2 µg/mL (≈ 7.04 µM) | 2 µg/mL (≈ 7.04 µM) | 1 µg/mL (≈ 3.52 µM) | 2 µg/mL (≈ 7.04 µM) | 32 µg/mL (≈ 113 µM) | 8 µg/mL (≈ 28.2 µM) | – | – | 8 µg/mL (≈ 28.2 µM) | 4 µg/mL (≈ 14.1 µM) | 0.62 µg/mL (≈ 2.18 µM) | 8 µg/mL (≈ 28.2 µM) | – | – |
| Clc1ccc(C(Oc2cccc3cccnc23)c2ccc(Cl)cc2)cc1 | > 64 µg/mL | – | > 64 µg/mL | > 64 µg/mL | > 64 µg/mL | > 64 µg/mL | > 64 µg/mL | inactive | – | – | > 64 µg/mL | > 5 µg/mL | – | inactive | – |
| C=CB(Oc1cccc2cccnc12)c1cccc(Cl)c1 | 2 µg/mL (≈ 6.81 µM) | 4 µg/mL (≈ 13.6 µM) | 4 µg/mL (≈ 13.6 µM) | 1 µg/mL (≈ 3.41 µM) | 4 µg/mL (≈ 13.6 µM) | 16 µg/mL (≈ 54.5 µM) | 64 µg/mL (≈ 218 µM) | – | – | – | 4 µg/mL (≈ 13.6 µM) | 0.62 µg/mL (≈ 2.11 µM) | 8 µg/mL (≈ 27.3 µM) | – | 50% |
| Clc1cccc(B(Oc2cccc3cccnc23)c2cccc(Cl)c2)c1 | 1 µg/mL (≈ 2.65 µM) | 2 µg/mL (≈ 5.29 µM) | 8 µg/mL (≈ 21.2 µM) | 2 µg/mL (≈ 5.29 µM) | 4 µg/mL (≈ 10.6 µM) | 32 µg/mL (≈ 84.6 µM) | 32 µg/mL (≈ 84.6 µM) | Active | – | 0.01 µg/mL (≈ 0.0265 µM) | 2 µg/mL (≈ 5.29 µM) | 0.62 µg/mL (≈ 1.64 µM) | 6.25 µg/mL (≈ 16.5 µM) | – | – |
| C=CB(Oc1cccc2cccnc12)c1ccc(F)c(Cl)c1 | 2 µg/mL (≈ 6.42 µM) | 2 µg/mL (≈ 6.42 µM) | 4 µg/mL (≈ 12.8 µM) | 1 µg/mL (≈ 3.21 µM) | 2 µg/mL (≈ 6.42 µM) | 32 µg/mL (≈ 103 µM) | 32 µg/mL (≈ 103 µM) | – | – | – | 4 µg/mL (≈ 12.8 µM) | 0.62 µg/mL (≈ 1.99 µM) | – | – | – |
